Common to all, as to type: functional, cell-based
For one assay, the system named is DU-145. Nature of the assay: Cytotoxicity against human DU145 cells assessed as cell growth inhibition after 48 hrs by MTT assay. The settings on record: DU-145, 48 h. A digest of the protocol: (§1)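 MTT assay. Cells were seeded at 1×10^4 per well in their medium with 10% FBS and allowed 24 h at 37 °C. Compound diluted in medium was added alongside a vehicle control and left for 48 h. MTT (0.5 mg/mL) was then added for 4 h, formazan dissolved in DMSO, and absorbance read at 570 nm. IC50 is the concentration inhibiting 50% of cells.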
(In general: Tetrazolium dyes change colour on reduction, which living cells bring about.)

The next assay has as its system HT-29. Nature of the assay: Cytotoxicity against human HT-29 cells assessed as cell growth inhibition after 48 hrs by MTT assay. The settings on record: HT-29, 48 h. The procedure, abridged:
as §1

The next assay deals with HCT-116. Nature of the assay: Cytotoxicity against human HCT116 cells assessed as cell growth inhibition after 48 hrs by MTT assay. The settings on record: HCT-116, 48 h. The procedure, abridged:
as §1

Another assay relates to MCF7. Nature of the assay: Cytotoxicity against human MCF7 cells assessed as cell growth inhibition after 48 hrs by MTT assay. The following applies: MCF7, 48 h. A digest of the protocol: as §1
In a further assay the test system is A549. Nature of the assay: Cytotoxicity against human A549 cells assessed as cell growth inhibition after 48 hrs by MTT assay. The following applies: A549, 48 h. The procedure, abridged:
as §1

The next assay relates to PC-3. Nature of the assay: Cytotoxicity against human PC3 cells assessed as cell growth inhibition after 48 hrs by MTT assay. The following applies: PC-3, 48 h. A digest of the protocol: as §1

Take `COc1cc2c3c(c4cc(OC)c(OC)cc4c2cc1OC)C(c1ccc(Br)cc1)CC(=O)N3` (stereo unspecified): the IC50 (in general, the concentration at which inhibition is half-maximal) is above 20 µM in the assay on DU-145; 15.5 µM in the assay on HT-29; 16.5 µM with HCT-116; above 20 µM with MCF7; 7.16 µM in the assay on A549; above 20 µM in the assay on PC-3.

Take `COc1cc2c3c(c4cc(OC)c(OC)cc4c2cc1OC)C(c1ccc(F)c(F)c1)CC(=O)N3` (stereo unspecified): the IC50 was above 20 µM with DU-145; 17.9 µM in the assay on HT-29; 13.4 µM with HCT-116; above 20 µM in the assay on MCF7; 7.78 µM with A549; above 20 µM in the assay with PC-3.

For `COc1cc2c3c(c4cc(OC)c(OC)cc4c2cc1OC)C(c1ccc(O)c(O)c1)CC(=O)N3` (stereo unspecified), the IC50 is above 20 µM in the assay with DU-145; 10.3 µM in the assay on HT-29; 12.6 µM in the assay with HCT-116; above 20 µM in the assay on MCF7; 11.6 µM in the assay on A549; 19.8 µM with PC-3.

With `COc1cc2c3c(c4cc(OC)c(OC)cc4c2cc1OC)C(c1cccs1)CC(=O)N3` (stereo unspecified), the 50% inhibitory concentration (IC50) with DU-145 was above 20 µM; in the assay on HT-29, 18.9 µM; in the assay with HCT-116, 13.8 µM; in the assay with MCF7 it was above 20 µM; in the assay with A549, 8.5 µM; in the assay on PC-3, above 20 µM.

Regarding `COc1cc([C@@H]2c3cc4c(cc3[C@@H](O[C@@H]3O[C@@H]5CO[C@@H](C)O[C@H]5[C@H](O)[C@H]3O)[C@H]3COC(=O)[C@H]23)OCO4)cc(OC)c1O` [ETOPOSIDE], the IC50 in the assay with DU-145 was 2.13 µM; with HCT-116 it was 2.6 µM; with MCF7 it was 2.03 µM; in the assay with A549, 3.25 µM; with PC-3, 5.4 µM.

Consider `COc1cc2c3c(c4cc(OC)c(OC)cc4c2cc1OC)C(c1ccc(C)cc1)CC(=O)N3` (stereo unspecified), for which the IC50 with DU-145 is 16.9 µM; with HT-29, above 20 µM; with HCT-116 it was above 20 µM; in the assay on MCF7 it was above 20 µM; in the assay with A549 it was 16.7 µM; in the assay on PC-3 it was above 20 µM.

Regarding `COc1ccc(C2CC(=O)Nc3c2c2cc(OC)c(OC)cc2c2cc(OC)c(OC)cc32)cc1` (stereo unspecified), the IC50 is 17 µM with DU-145; 16.7 µM in the assay on HT-29; above 20 µM in the assay with HCT-116; above 20 µM in the assay with MCF7; 8.94 µM in the assay with A549; 19.1 µM in the assay with PC-3.

In the case of `COc1ccc(C2CC(=O)Nc3c2c2cc(OC)c(OC)cc2c2cc(OC)c(OC)cc32)cc1OC` (stereo unspecified), the IC50 was 13.1 µM in the assay on DU-145; 12.2 µM in the assay on HT-29; 8.12 µM in the assay on HCT-116; above 20 µM in the assay on MCF7; 4.09 µM in the assay on A549; above 20 µM with PC-3.

Regarding `COc1cc2c3c(c4cc(OC)c(OC)cc4c2cc1OC)C(c1cccc(Br)c1)CC(=O)N3` (stereo unspecified), the IC50 in the assay with DU-145 was 18.5 µM; with HT-29, above 20 µM; with HCT-116, above 20 µM; in the assay with MCF7 it was above 20 µM; in the assay with A549, above 20 µM; in the assay with PC-3 it was above 20 µM.

For `COc1cc2c3c(c4cc(OC)c(OC)cc4c2cc1OC)C(c1cccc(C(F)(F)F)c1)CC(=O)N3` (stereo unspecified), the 50% inhibitory concentration (IC50) was 6.19 µM in the assay on DU-145; 18.7 µM with HT-29; 15.4 µM in the assay on HCT-116; above 20 µM with MCF7; 5.03 µM with A549; 18.5 µM in the assay on PC-3.

Regarding `COc1cc2c3c(c4cc(OC)c(OC)cc4c2cc1OC)C(c1cccc2ccccc12)CC(=O)N3` (stereo unspecified), the IC50 with DU-145 is 16.1 µM; in the assay on HT-29, 18.4 µM; in the assay with HCT-116, 17.2 µM; with MCF7 it was above 20 µM; in the assay on A549 it was 14.7 µM.

As for `COc1cc2c3c(c4cc(OC)c(OC)cc4c2cc1OC)C(c1ccccc1)CC(=O)N3` (stereo unspecified), the IC50 in the assay with DU-145 is 18.8 µM; in the assay with HT-29 it was above 20 µM; in the assay with HCT-116 it was above 20 µM; in the assay on MCF7, above 20 µM; in the assay with A549, above 20 µM; in the assay with PC-3 it was above 20 µM.

`COc1cc2c3c(c4cc(OC)c(OC)cc4c2cc1OC)C(c1ccc(Cl)cc1)CC(=O)N3` (stereo unspecified): the IC50 in the assay with DU-145 is 19 µM; with HT-29, 13.8 µM; with HCT-116, 14.2 µM; in the assay on MCF7, above 20 µM; in the assay with A549, 6.49 µM; with PC-3, above 20 µM.

`COc1cc2c3c(c4cc(OC)c(OC)cc4c2cc1OC)C(c1ccc(F)cc1)CC(=O)N3` (stereo unspecified): the IC50 in the assay with DU-145 was found to be 11.1 µM; with HT-29 it was 17.4 µM; in the assay on HCT-116 it was 16.2 µM; with MCF7 it was 12.2 µM; with A549, 6.29 µM; in the assay with PC-3 it was 19.9 µM.

For the compound `COc1cc2c3c(c4cc(OC)c(OC)cc4c2cc1OC)C(c1sccc1C)CC(=O)N3` (stereo unspecified), the IC50 was 19.6 µM in the assay with DU-145; above 20 µM in the assay with HT-29; above 20 µM with HCT-116; above 20 µM in the assay with MCF7; 15.4 µM with A549; above 20 µM in the assay on PC-3.

In the case of `COc1cc2c3c(c4cc(OC)c(OC)cc4c2cc1OC)C(c1ccc2c(c1)OCCO2)CC(=O)N3` (stereo unspecified), the 50% inhibitory concentration (IC50) in the assay on DU-145 is above 20 µM; with HT-29 it was above 20 µM; in the assay on HCT-116, above 20 µM; with MCF7, above 20 µM; in the assay with A549 it was 7.95 µM; with PC-3, 18.4 µM.

In the case of `COc1cc2c3c(c4cc(OC)c(OC)cc4c2cc1OC)C(c1ccc(C(C)C)cc1)CC(=O)N3` (stereo unspecified), the IC50 is 18.2 µM in the assay with DU-145; 16 µM in the assay on HT-29; above 20 µM in the assay on HCT-116; above 20 µM in the assay on MCF7; 8.84 µM with A549; above 20 µM in the assay on PC-3.

In the case of `COc1cccc(C2CC(=O)Nc3c2c2cc(OC)c(OC)cc2c2cc(OC)c(OC)cc32)c1` (stereo unspecified), the IC50 with DU-145 was 18.9 µM; in the assay on HT-29 it was above 20 µM; with HCT-116, above 20 µM; with MCF7 it was above 20 µM; with A549, above 20 µM; in the assay with PC-3, above 20 µM.

The values are drawn from ChEMBL document CHEMBL4219132, “Sulfamic acid promoted one-pot synthesis of phenanthrene fused-dihydrodibenzo-quinolinones: Anticancer activity, tubulin polymerization inhibition and apoptosis inducing studies” (Bioorg Med Chem, 2018).
